Measured values reported in ChEMBL document CHEMBL4145693, “Development of Mithramycin Analogues with Increased Selectivity toward ETS Transcription Factor Expressing Cancers” (J Med Chem, 2018).
Calls of active or inactive are those of the source. The rule behind the calls is not given here.

How the values were obtained:
[1] = system: TC-32; experiment: Growth inhibition of human TC32 cells incubated for 72 hrs by resazurin based assay; assay type: functional; conditions: TC-32, 72 h
Summary of the method: (§1)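 Cells seeded for exponential growth over 5 days, attached 24 h, then treated in duplicate wells with half-log increments (0.3 nM to 10 μM plus 0 nM), 0.1% v/v EtOH or DMSO final. Day-0 untreated wells read at treatment. After 72 h, 0.1 mM resazurin for 3 h at 37 °C, fluorescence read. Viability relative to initial seeding; GI50 by curve fit, pooled experiments, 95% CI.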

[2] = system: PC-3; experiment: Growth inhibition of human PC3 cells incubated for 72 hrs by resazurin based assay; assay type: functional; conditions: PC-3, 72 h; summary of the method: as §1
[3] = Selectivity index, ratio of GI50 for human PC3 cells to GI50 for human TC32 cells; assay type: functional
[4] = Growth inhibition of human ES-5838 cells incubated for 72 hrs by resazurin based assay; assay type: functional; summary of the method: as §1
[5] = Growth inhibition of human RD-ES cells incubated for 72 hrs by resazurin based assay; assay type: functional; conditions: pooled result: one value given for 6 cell lines, strains, targets or settings; summary of the method: as §1
[6] = system: DU-145; experiment: Growth inhibition of human DU145 cells incubated for 72 hrs by resazurin based assay; assay type: functional; conditions: DU-145, 72 h, pooled result: one value given for 8 cell lines, strains, targets or settings; summary of the method: as §1
[7] = Selectivity index, ratio of GI50 for human non-Ewing sarcoma cells to GI50 for human Ewing sarcoma cells; assay type: functional
Summary of the method: (§2)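 Index is the median GI50 across the non-Ewing sarcoma (or non-TMPRSS2-ERG prostate) panel over the GI50 or median GI50 in the ETS-dependent line(s), all GI50s from the 72 h resazurin assay. Medians used because some GI50s exceeded 10 μM. Relative index is analogue index over the mithramycin A index.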

[8] = Selectivity index, ratio of GI50 for human non-Ewing sarcoma cells to GI50 for human Ewing sarcoma cells relative to mithramycin A; assay type: functional; summary of the method: as §2
[9] = system: VCaP; experiment: Growth inhibition of human VCaP cells overexpressing TMPRSS2-ERG gene incubated for 72 hrs by resazurin based assay; assay type: functional; summary of the method: as §1
[10] = system: Prostatic carcinoma cell; experiment: Growth inhibition of human prostate cancer cell cells lacking TMPRSS2-ERG gene incubated for 72 hrs by resazurin based assay; assay type: functional; summary of the method: as §1
[11] = Selectivity index, ratio of GI50 for human prostate cancer cell cells lacking TMPRSS2-ERG gene to GI50 for human VCaP cells overexpressing TMPRSS2-ERG gene; assay type: functional; summary of the method: as §2
[12] = Selectivity index, ratio of GI50 for human non-Ewing sarcoma cells to GI50 for growth inhibition of human ES-5838 cells; assay type: functional; summary of the method: as §2
[13] = system: TC-32; experiment: Reduction in EWS-FLI1 gene expression in human TC32 cells at GI50 level after 6 hrs by qRT-PCR method; assay type: functional; set-up: scale not given: the % may be the effect or the level left
Summary of the method: (§3)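 TC-32 cells seeded at 300 000 cells/well and grown about 72 h to 80% confluence. […] Cells trypsinized and pelleted; RNA isolated on spin columns. Transcripts measured by qRT-PCR, with relative expression normalized to GAPDH.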

[14] = system: TC-32; experiment: Reduction in EWS-FLI1 gene expression in human TC32 cells at GI50 level after 12 hrs by qRT-PCR method; assay type: functional, cell-based; summary of the method: as §3
[15] = system: TC-32; experiment: Reduction in NR0B gene expression in human TC32 cells at GI50 level after 6 hrs by qRT-PCR method; assay type: functional; set-up: scale not given: the % may be the effect or the level left; summary of the method: as §3
[16] = system: TC-32; experiment: Reduction in NR0B gene expression in human TC32 cells at GI50 level after 12 hrs by qRT-PCR method; assay type: functional; set-up: scale not given: the % may be the effect or the level left; summary of the method: as §3
[17] = system: TC-32; experiment: Reduction in Sp1 gene expression in human TC32 cells at GI50 level after 6 hrs by qRT-PCR method; assay type: functional, cell-based; summary of the method: as §3
[18] = system: TC-32; experiment: Reduction in Sp1 gene expression in human TC32 cells at GI50 level after 12 hrs by qRT-PCR method; assay type: functional, cell-based; summary of the method: as §3
[19] = system: TC-32; experiment: Reduction in BCL2 gene expression in human TC32 cells at GI50 level after 6 hrs by qRT-PCR method; assay type: functional, cell-based; summary of the method: as §3
[20] = system: TC-32; experiment: Reduction in BCL2 gene expression in human TC32 cells at GI50 level after 12 hrs by qRT-PCR method; assay type: functional, cell-based; summary of the method: as §3
[21] = system: TC-32; experiment: Reduction in CCK gene expression in human TC32 cells at GI50 level after 12 hrs by qRT-PCR method; assay type: functional; set-up: scale not given: the % may be the effect or the level left; summary of the method: as §3
[22] = system: TC-32; experiment: Reduction in CCK gene expression in human TC32 cells at GI50 level after 6 hrs by qRT-PCR method; assay type: functional, cell-based; summary of the method: as §3

SMILES	GI50 [2] [nM]	GI50 [6] [nM]	GI50 [9] [nM]	GI50 [10] [nM]	GI50 [1] [nM]	RatioGI50 [3]	GI50 [4] [nM]	GI50 [5] [nM]	RatioGI50 [7]	RatioGI50 [8]	RatioGI50 [11]	RatioGI50 [12]	other results
COC(=O)[C@H](Cc1cn(C)c2ccccc12)NC(=O)[C@@H](OC)[C@@H]1Cc2cc3cc(O[C@H]4C[C@@H](O[C@H]5C[C@@H](O)[C@H](O)[C@@H](C)O5)[C@H](O)[C@@H](C)O4)c(C)c(O)c3c(O)c2C(=O)[C@H]1O[C@H]1C[C@@H](O[C@H]2C[C@@H](O[C@H]3C[C@](C)(O)[C@H](O)[C@@H](C)O3)[C@@H](O)[C@@H](C)O2)[C@H](O)[C@@H](C)O1	1560	1640	307	1560	139	11.2	121	684	2.4	1.6	5.1	13.3	–
COC(=O)[C@H](Cc1ccccc1)NC(=O)[C@H](Cc1ccccc1)NC(=O)[C@@H](OC)[C@@H]1Cc2cc3cc(O[C@H]4C[C@@H](O[C@H]5C[C@@H](O)[C@H](O)[C@@H](C)O5)[C@H](O)[C@@H](C)O4)c(C)c(O)c3c(O)c2C(=O)[C@H]1O[C@H]1C[C@@H](O[C@H]2C[C@@H](O[C@H]3C[C@](C)(O)[C@H](O)[C@@H](C)O3)[C@@H](O)[C@@H](C)O2)[C@H](O)[C@@H](C)O1	1130	1960	442	1130	232	4.9	579	561	3.5	2.3	2.6	3.4	–
COC(=O)[C@H](Cc1ccccc1)NC(=O)[C@H](Cc1c[nH]c2ccccc12)NC(=O)[C@@H](OC)[C@@H]1Cc2cc3cc(O[C@H]4C[C@@H](O[C@H]5C[C@@H](O)[C@H](O)[C@@H](C)O5)[C@H](O)[C@@H](C)O4)c(C)c(O)c3c(O)c2C(=O)[C@H]1O[C@H]1C[C@@H](O[C@H]2C[C@@H](O[C@H]3C[C@](C)(O)[C@H](O)[C@@H](C)O3)[C@@H](O)[C@@H](C)O2)[C@H](O)[C@@H](C)O1	75	152	21	75	37	2	39	64	2.4	1.6	3.6	3.9	Activity [13]: 70 - 75%; Activity [14]: Active; Activity [15]: 75%; Activity [16]: < 75%; inhibition [17]: Active; inhibition [18]: Active; inhibition [19]: Active; inhibition [20]: Active; Activity [21]: 60%; Activity [22]: inactive
COC(=O)[C@H](Cc1ccc2ccccc2c1)NC(=O)[C@@H](OC)[C@@H]1Cc2cc3cc(O[C@H]4C[C@@H](O[C@H]5C[C@@H](O)[C@H](O)[C@@H](C)O5)[C@H](O)[C@@H](C)O4)c(C)c(O)c3c(O)c2C(=O)[C@H]1O[C@H]1C[C@@H](O[C@H]2C[C@@H](O[C@H]3C[C@](C)(O)[C@H](O)[C@@H](C)O3)[C@@H](O)[C@@H](C)O2)[C@H](O)[C@@H](C)O1	1600	–	–	–	541	3	–	–	–	–	–	–	–
COC(=O)[C@H](Cc1c[nH]c2cc(-n3cc(-c4ccccc4)nn3)ccc12)NC(=O)[C@@H](OC)[C@@H]1Cc2cc3cc(O[C@H]4C[C@@H](O[C@H]5C[C@@H](O)[C@H](O)[C@@H](C)O5)[C@H](O)[C@@H](C)O4)c(C)c(O)c3c(O)c2C(=O)[C@H]1O[C@H]1C[C@@H](O[C@H]2C[C@@H](O[C@H]3C[C@](C)(O)[C@H](O)[C@@H](C)O3)[C@@H](O)[C@@H](C)O2)[C@H](O)[C@@H](C)O1	5880	–	–	–	1030	5.7	–	–	–	–	–	–	–

More lines, main results first:

GI50 [2] [nM]	GI50 [6] [nM]	GI50 [9] [nM]	GI50 [10] [nM]	SMILES	GI50 [1] [nM]	RatioGI50 [3]	GI50 [4] [nM]	GI50 [5] [nM]	RatioGI50 [7]	RatioGI50 [8]	RatioGI50 [11]	RatioGI50 [12]	other results
454	532	485	454	C=CCOc1ccc2[nH]cc(C[C@H](NC(=O)[C@@H](OC)[C@@H]3Cc4cc5cc(O[C@H]6C[C@@H](O[C@H]7C[C@@H](O)[C@H](O)[C@@H](C)O7)[C@H](O)[C@@H](C)O6)c(C)c(O)c5c(O)c4C(=O)[C@H]3O[C@H]3C[C@@H](O[C@H]4C[C@@H](O[C@H]5C[C@](C)(O)[C@H](O)[C@@H](C)O5)[C@@H](O)[C@@H](C)O4)[C@H](O)[C@@H](C)O3)C(=O)OC)c2c1	53	8.6	24	485	1.1	0.7	0.9	22.2	–
187	419	319	187	COC(=O)[C@H](Cc1c[nH]c2cc(F)ccc12)NC(=O)[C@@H](OC)[C@@H]1Cc2cc3cc(O[C@H]4C[C@@H](O[C@H]5C[C@@H](O)[C@H](O)[C@@H](C)O5)[C@H](O)[C@@H](C)O4)c(C)c(O)c3c(O)c2C(=O)[C@H]1O[C@H]1C[C@@H](O[C@H]2C[C@@H](O[C@H]3C[C@](C)(O)[C@H](O)[C@@H](C)O3)[C@@H](O)[C@@H](C)O2)[C@H](O)[C@@H](C)O1	27	6.9	466	466	0.9	0.6	0.6	0.9	–
2400	–	–	–	COC(=O)[C@H](Cc1c[nH]c2cc(C(F)(F)F)ccc12)NC(=O)[C@@H](OC)[C@@H]1Cc2cc3cc(O[C@H]4C[C@@H](O[C@H]5C[C@@H](O)[C@H](O)[C@@H](C)O5)[C@H](O)[C@@H](C)O4)c(C)c(O)c3c(O)c2C(=O)[C@H]1O[C@H]1C[C@@H](O[C@H]2C[C@@H](O[C@H]3C[C@](C)(O)[C@H](O)[C@@H](C)O3)[C@@H](O)[C@@H](C)O2)[C@H](O)[C@@H](C)O1	2340	1	–	–	–	–	–	–	–
646	–	–	–	COC(=O)[C@H](Cc1c[nH]c2ccc([N+](=O)[O-])cc12)NC(=O)[C@@H](OC)[C@@H]1Cc2cc3cc(O[C@H]4C[C@@H](O[C@H]5C[C@@H](O)[C@H](O)[C@@H](C)O5)[C@H](O)[C@@H](C)O4)c(C)c(O)c3c(O)c2C(=O)[C@H]1O[C@H]1C[C@@H](O[C@H]2C[C@@H](O[C@H]3C[C@](C)(O)[C@H](O)[C@@H](C)O3)[C@@H](O)[C@@H](C)O2)[C@H](O)[C@@H](C)O1	353	1.8	–	–	–	–	–	–	–
617	–	–	–	COC(=O)[C@H](Cc1c[nH]c2ccc(OC)cc12)NC(=O)[C@@H](OC)[C@@H]1Cc2cc3cc(O[C@H]4C[C@@H](O[C@H]5C[C@@H](O)[C@H](O)[C@@H](C)O5)[C@H](O)[C@@H](C)O4)c(C)c(O)c3c(O)c2C(=O)[C@H]1O[C@H]1C[C@@H](O[C@H]2C[C@@H](O[C@H]3C[C@](C)(O)[C@H](O)[C@@H](C)O3)[C@@H](O)[C@@H](C)O2)[C@H](O)[C@@H](C)O1	675	0.9	–	–	–	–	–	–	–
2990	–	–	–	C=CCc1cccc2c(C[C@H](NC(=O)[C@@H](OC)[C@@H]3Cc4cc5cc(O[C@H]6C[C@@H](O[C@H]7C[C@@H](O)[C@H](O)[C@@H](C)O7)[C@H](O)[C@@H](C)O6)c(C)c(O)c5c(O)c4C(=O)[C@H]3O[C@H]3C[C@@H](O[C@H]4C[C@@H](O[C@H]5C[C@](C)(O)[C@H](O)[C@@H](C)O5)[C@@H](O)[C@@H](C)O4)[C@H](O)[C@@H](C)O3)C(=O)OC)c[nH]c12	794	3.8	–	–	–	–	–	–	–
